In brackets after ≈: the same amount, converted by molar mass. Read-outs that look alike come from different tables or passages of the source.
Columns and labels:
antibenzothiostrobin mAb [1] = settings: ic-ELISA; cited from earlier work
antibenzothiostrobin mAb [2] = settings: competitive phage ELISA; cited from earlier work
antibenzothiostrobin mAb [3] = settings: noncompetitive phage ELISA; cited from earlier work
antibenzothiostrobin mAb [4] = settings: competitive FIA, synthetic peptide FITC-Ahx-CSGLAEFMSC; cited from earlier work
antibenzothiostrobin mAb [5] = settings: noncompetitive FIA, synthetic peptide FITC-Ahx-CPDIWPTAWC; cited from earlier work
[6] = test system: antibenzothiostrobin mAb 4E8; parameters: species or system murine; settings: ITC; ratio of binding constants versus monomer
In short: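 Isothermal titration calorimetry at 25 °C. All samples were diluted in 10 mM BB and degassed. The mAb was in the cell, with water in the reference cell and buffer titrated as control. Peptide in the syringe was 260 μM (monomer), 150 μM (dimer) or 50 μM (tetramer). Run used 20 injections, 60 s initial delay and 1000 rpm stirring. N, K, ΔH and ΔS were obtained from a one-site fit, with a c value checked for quality.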

antibenzothiostrobin mAb [7] = assay: Inner filter effect immunoassay; type: binding, murine; settings: ratio of SC50 values; analyte benzothiostrobin
In short: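 Homogeneous competitive format. The UCNP probe was NaYF4:Yb,Er, amine-silica coated and glutaraldehyde-coupled to the monomer, dimer or tetramer peptidomimetic, and the absorber was mAb-conjugated gold nanoflowers. Standard and both probes were mixed in BB for 1 h at 37 °C with gentle shaking. Emission at 657 nm was read under 980 nm laser excitation. ΔI (I−I0) was plotted against log analyte concentration, and SC50 was taken as 50% signal saturation.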

Row | Compound | IC50 (antibenzothiostrobin mAb [1]) | IC50 (antibenzothiostrobin mAb [2]) | SC50 (antibenzothiostrobin mAb [3]) | IC50 (antibenzothiostrobin mAb [4]) | SC50 (antibenzothiostrobin mAb [5]) | fold higher affinity for mAb compared to monomer [6] | improvement of IFE-IA sensitivity compared to dimer (antibenzothiostrobin mAb [7]) | improvement of IFE-IA sensitivity compared to monomer (antibenzothiostrobin mAb [7])
1 | CO/C=C(/C(=O)OC)c1ccccc1CSc1nc2ccccc2s1 [benzothiostrobin] | 7.55 ng/mL (≈ 0.0203 µM) | 0.94 ng/mL (≈ 0.00253 µM) | 2.27 ng/mL | 16.8 ng/mL (≈ 0.0452 µM) | 93.4 ng/mL |  |  | 
2 | ((Ac-CSGLAEFMSC)2K)2KK (bicyclic or more) [tetramer] |  |  |  |  |  | 13.6 fold | ~3 fold | approximately 6 fold
3 | (Ac-CSGLAEFMSC)2KK (bicyclic or more) [dimer] |  |  |  |  |  | 1.87 fold |  | 

— article PMC7059760 (ACS applied materials & interfaces, 2019)
